{"data": "Measured values collected from several papers", "target": "Serine/threonine-protein kinase pim-1 (PIM1, Homo sapiens, UniProt P11309)", "note": "Lines come from different studies, so protocols differ."}
{"Structure (SMILES)": "C[C@H]1CCN(c2nccc(-c3cnn4ncccc34)n2)C1", "effect on": "binding", "concentration": "1 µM", "remaining binding [%]": 83}
{"Structure (SMILES)": "Cc1cnc(Nc2ccc(C(=O)N3CCC(N4CCCC4)CC3)cc2)nc1-c1cc2ccccc2s1", "effect on": "binding", "technique": "competition with immobilised ligand", "concentration": "1 µM", "remaining binding [%]": 75}
{"Structure (SMILES)": "N[C@@H]1CCN(c2nccc(-c3cnn4ncccc34)n2)C1", "effect on": "binding", "concentration": "1 µM", "remaining binding [%]": 100}
{"Structure (SMILES)": "COc1cnc(Nc2cccc(S(N)(=O)=O)c2)nc1N1CCN(c2ccccc2)CC1", "effect on": "binding", "technique": "competition with immobilised ligand", "concentration": "1 µM", "remaining binding [%]": 95}
{"Structure (SMILES)": "O=C(NCCCN1CCOCC1)c1ccc(Nc2ncc(Cl)c(-c3ccc(Cl)s3)n2)cc1", "effect on": "binding", "technique": "competition with immobilised ligand", "concentration": "1 µM", "remaining binding [%]": 100}
{"Structure (SMILES)": "C[C@H](c1ccc(F)cc1)N(Cc1cccc(C(=O)O)c1)C(=O)c1cnc2ccccc2c1", "effect on": "cell-free assay", "technique": "competition with immobilised ligand", "concentration": "1 µM", "remaining binding [%]": 100}
{"Structure (SMILES)": "COc1ccnn2ncc(-c3ccnc(N(C)C)n3)c12", "effect on": "binding", "concentration": "1 µM", "remaining binding [%]": 74}
{"Structure (SMILES)": "O=C(NCC1CCOCC1)c1n[nH]cc1NC(=O)c1c(F)cccc1F", "effect on": "binding", "technique": "competition with immobilised ligand", "concentration": "1 µM", "remaining binding [%]": 100}
{"Structure (SMILES)": "CC(C)(C)c1ccc(-c2nc(CBr)nn2-c2cccc(O)c2)cc1", "effect on": "cell-free assay", "technique": "competition with immobilised ligand", "concentration": "10 µM", "remaining binding [%]": 90}
{"Structure (SMILES)": "CC1CCCN1c1nccc(-c2cnn3ncccc23)n1 (centres unmarked)", "effect on": "binding", "concentration": "1 µM", "remaining binding [%]": 100}
{"Structure (SMILES)": "C[C@@H](c1ccc(-n2cnc3c(N)ncnc32)cc1)N1CCc2nn(C)c(Cc3ccccc3)c2C1=O", "effect on": "binding", "technique": "competition with immobilised ligand", "concentration": "0.1 µM", "remaining binding [%]": 97}
{"Structure (SMILES)": "Cc1cnn2ncc(-c3ccnc(N(C)C)n3)c2c1", "effect on": "binding", "concentration": "1 µM", "remaining binding [%]": 80}
{"Structure (SMILES)": "O=C(c1ccc(Nc2ncc(Cl)c(-c3cc4ccccc4s3)n2)cc1)N1CCC(N2CCCC2)CC1", "effect on": "binding", "technique": "competition with immobilised ligand", "concentration": "1 µM", "remaining binding [%]": 84}
{"Structure (SMILES)": "CN(c1nccc(-c2cnn3ncccc23)n1)C1CC1", "effect on": "binding", "concentration": "1 µM", "remaining binding [%]": 100}
{"Structure (SMILES)": "O=C(NC[C@@H]1[C@H]2CN(C(=O)OCc3cc(C(F)(F)F)cc(C(F)(F)F)c3)C[C@@H]12)c1ccc2[nH]nnc2c1", "effect on": "cell-free assay", "technique": "competition with immobilised ligand", "concentration": "1 µM", "remaining binding [%]": 98}
{"Structure (SMILES)": "C=CC(=O)N1CCC(C(=O)NCC(=O)N2CCN(c3nc(-c4cnc(N)nc4C(F)F)nc(N4CCOCC4)n3)CC2)CC1", "effect on": "binding", "technique": "competition with immobilised ligand", "concentration": "1 µM", "remaining binding [%]": 95}
{"Structure (SMILES)": "Cn1nc(C(=O)NCc2ccc(C(=O)O)cc2)cc1-c1ccc2[nH]ccc2c1", "effect on": "cell-free assay", "technique": "competition with immobilised ligand", "concentration": "0.1 µM", "remaining binding [%]": 91}
{"Structure (SMILES)": "C[C@@H]1CN(c2ccc3ncc(-c4ccc5[nH]nc(C6CC6)c5c4)n3n2)C[C@H](C)O1", "effect on": "binding", "technique": "competition with immobilised ligand", "concentration": "50 nM", "remaining binding [%]": 66}
{"Structure (SMILES)": "O=C1NC(c2ccccn2)Sc2ccccc21 (centres unmarked)", "effect on": "cell-free assay", "technique": "competition with immobilised ligand", "concentration": "1 µM", "remaining binding [%]": 82}
{"Structure (SMILES)": "COc1cnc(Nc2cccc(S(N)(=O)=O)c2)nc1N1CCN(c2ccccc2)C(=O)C1", "effect on": "binding", "technique": "competition with immobilised ligand", "concentration": "1 µM", "remaining binding [%]": 100}
{"Structure (SMILES)": "CCCCN(CCCC)C(=O)CN1C[C@H](c2cc(OC)c3c(c2)OCO3)[C@@H](C(=O)O)[C@@H]1CC(C)(C)CCC", "effect on": "cell-free assay", "technique": "competition with immobilised ligand", "concentration": "1 µM", "remaining binding [%]": 100}
{"Structure (SMILES)": "COc1ncc2cc3ccccc3nc2c1C#N", "effect on": "cell-free assay", "technique": "competition with immobilised ligand", "concentration": "5 µM", "remaining binding [%]": 87}
{"Structure (SMILES)": "CCC(=N\\O)/C(C)=C/c1ccc(F)cc1", "effect on": "cell-free assay", "technique": "competition with immobilised ligand", "concentration": "1 µM", "remaining binding [%]": 85}
{"Structure (SMILES)": "N#Cc1ccccc1CSc1nnc2c(n1)[nH]c1ccccc12", "effect on": "binding", "technique": "competition with immobilised ligand", "concentration": "10 µM", "remaining binding [%]": 90}
{"Structure (SMILES)": "CNC(=O)Nc1ccc2c(c1)CC[C@@]21OC(=O)N(CC(=O)N(Cc2ccc(F)cc2)[C@@H](C)C(F)(F)F)C1=O", "effect on": "cell-free assay", "technique": "competition with immobilised ligand", "concentration": "1 µM", "remaining binding [%]": 100}
{"Structure (SMILES)": "F[C@@H]1CCN(c2nccc(-c3cnn4ncccc34)n2)C1", "effect on": "binding", "concentration": "1 µM", "remaining binding [%]": 100}
